Test results published in publication PMC8518898 (Journal of Clinical Pharmacology, 2021).
“Also recorded” adds a separate entry of the source. Read-outs that look alike come from different tables or passages of the source. Marks after values point to notes of the source that are not given here.

How the values were obtained:
[1] = test system: JAK3; details: metabolites; ref data on file; cited from earlier work
[2] = test system: JAK2; details: metabolites; ref data on file; cited from earlier work
[3] = Phase 1 hepatic impairment study; assay type: in vivo, human; details: for MRAUCinf (ratio of metabolite to abrocitinib for AUCinf) / tmax / AUCinf / AUClast / Cmax / AUC(0-inf) / AUC(0-t): single 200-mg oral dose of abrocitinib; for MRAUCinf (ratio of metabolite to abrocitinib for AUCinf) / AUCinf / AUClast / Cmax / AUC(0-inf) / AUC(0-t): geometric mean (geometric %CV); for tmax: median (range); for AUC(0-inf): AUCinf; for AUC(0-t): AUClast
[4] = test system: IFN‐α signaling (JAK1/TYK2 kinase dimer); assay: In vitro whole blood inhibition of IFN-α signaling; assay type: cell-based; details: read-out: unbound IC50 (IC50,u) of IFN‐α signaling; IC50,u = IC50 × [fu / (blood/plasma ratio)]
[5] = ref data on file; cited from earlier work
[6] = test system: tyrosine kinase 2 (TYK2); details: metabolites; ref data on file; cited from earlier work
[7] = ref data on file; cited from earlier work; remark: listed apart in the source
[8] = molecular target: IFN‐α signaling (JAK1/TYK2 kinase dimer); details: read-out: In vitro whole blood IFN‐α IC50, ref data on file; cited from earlier work
[9] = test system: JAK1; details: ref data on file; cited from earlier work
[10] = single oral dose 200-mg abrocitinib/80 μg (500 nCi) [14C]; ref data on file; cited from earlier work
[11] = ref data on file; cited from earlier work; remark: listed apart in the source
[12] = up to 800-mg single dose, repeated total daily doses up to 400 mg; cited from earlier work
[13] = cited from earlier work
[14] = once daily 100 mg or 200 mg; cited from earlier work
[15] = Phase 1 hepatic impairment study; assay type: in vivo, human
Summary of the method: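 Single oral dose after an overnight fast, 8 subjects per hepatic function group. Adverse events, vital signs, physical exams, 12-lead ECGs and safety laboratory tests were assessed up to 72 h post-dose. Treatment-emergent events were scored for incidence, severity and causality. Clinically significant lab abnormalities or ongoing events were followed up by telephone or onsite visit at 28–35 days.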

[16] = mild hepatic impairment compared to normal hepatic function
[17] = mild hepatic impairment, plasma
[18] = moderate hepatic impairment compared to normal hepatic function
[19] = moderate hepatic impairment, plasma
[20] = normal hepatic function, plasma
[21] = human, plasma, po, 200 mg, mild hepatic impairment
[22] = human, plasma, po, 200 mg, moderate hepatic impairment
[23] = human, plasma, po, 200 mg, normal hepatic function

SMILES: CN(c1ncnc2[nH]ccc12)C1CC(NS(=O)(=O)CCCO)C1 (stereo not drawn) [M1]
- JAK1 enzyme kinase selectivity over JAK3 [1]: > 230 fold
- JAK1 enzyme kinase selectivity over JAK2 [2]: approximately 26 fold
- unadjusted geometric mean ratio for MRAUCinf [3, 16]: 0.239
- MRAUCinf (ratio of metabolite to abrocitinib for AUCinf) ([3]; mild hepatic impairment): 0.05 (54)
- tmax ([3]; mild hepatic impairment): 1.50 (1.00‐4.00) h
- AUCinf [3, 17]: 357.6 (49) ng • h/mL
- AUClast [3, 17]: 338.1 (52) ng • h/mL
- Cmax [3, 17]: 56.3 (54) ng/mL
- unadjusted geometric mean ratio for MRAUCinf [3, 18]: 0.320
- MRAUCinf (ratio of metabolite to abrocitinib for AUCinf) ([3]; moderate hepatic impairment): 0.06 (111)
- tmax ([3]; moderate hepatic impairment): 2.00 (1.00‐3.00) h
- AUCinf [3, 19]: 552.7 (51) ng • h/mL
- AUClast [3, 19]: 534.9 (52) ng • h/mL
- Cmax [3, 19]: 68.9 (57) ng/mL
- MRAUCinf (ratio of metabolite to abrocitinib for AUCinf) ([3]; normal hepatic function): 0.19 (100)
- tmax ([3]; normal hepatic function): 2.00 (1.00‐3.00) h
- AUCinf [3, 20]: 1120 (28) ng • h/mL
- AUClast [3, 20]: 1102 (29) ng • h/mL
- Cmax [3, 20]: 241.5 (50) ng/mL
- IC50 [4]: 0.165 µM
- fraction unbound in plasma (fu) [5]: 0.63
- JAK1 enzyme kinase selectivity over TYK2 [6]: ~74 fold
- blood/plasma ratio [7]: 1.13
- IC50 [8]: 0.296 µM
- pharmacological activity of metabolite [9]: active metabolites
- share of circulating species [10]: 11%

SMILES: C[C@H](O)CS(=O)(=O)NC1CC(N(C)c2ncnc3[nH]ccc23)C1 (stereo partly drawn) [M2]
- JAK1 enzyme kinase selectivity over JAK3 [1]: > 559 fold
- JAK1 enzyme kinase selectivity over JAK2 [2]: 49 fold
- unadjusted geometric mean ratio for MRAUCinf [3, 16]: 0.680
- MRAUCinf (ratio of metabolite to abrocitinib for AUCinf) ([3]; mild hepatic impairment): 0.15 (25)
- tmax ([3]; mild hepatic impairment): 2.50 (1.00‐4.00) h
- AUCinf [3, 17]: 1178 (22) ng • h/mL
- AUClast [3, 17]: 1081 (25) ng • h/mL
- Cmax [3, 17]: 139.9 (29) ng/mL
- unadjusted geometric mean ratio for MRAUCinf [3, 18]: 0.655
- MRAUCinf (ratio of metabolite to abrocitinib for AUCinf) ([3]; moderate hepatic impairment): 0.15 (78)
- tmax ([3]; moderate hepatic impairment): 2.00 (2.00‐4.00) h
- AUCinf [3, 19]: 1309 (38) ng • h/mL
- AUClast [3, 19]: 1192 (43) ng • h/mL
- Cmax [3, 19]: 119.2 (43) ng/mL
- MRAUCinf (ratio of metabolite to abrocitinib for AUCinf) ([3]; normal hepatic function): 0.22 (56) ^b
- tmax ([3]; normal hepatic function): 2.00 (1.00‐3.00) h
- AUCinf [3, 20]: 1519 (36) ^b ng • h/mL
- AUClast [3, 20]: 1395 (35) ng • h/mL
- Cmax [3, 20]: 253.1 (40) ng/mL
- IC50 [4]: 0.0506 µM
- fraction unbound in plasma (fu) [5]: 0.71
- JAK1 enzyme kinase selectivity over TYK2 [6]: 68 fold
- blood/plasma ratio [7]: 1.27
- IC50 [8]: 0.0905 µM
- pharmacological activity of metabolite [9]: active metabolites
- share of circulating species [10]: 12%

SMILES: CCCS(=O)(=O)N[C@H]1C[C@@H](N(C)c2ncnc3[nH]ccc23)C1 [abrocitinib, N‐{cis‐3‐[Methyl(7H‐pyrrolo[2,3‐d]pyrimidin‐4‐yl)amino]cyclobutyl}propane‐1‐sulfo namide]
- AUC(0-inf) [3, 21]: 7.45 µg·h/mL
- AUC(0-inf) [3, 22]: 8.6 µg·h/mL
- AUC(0-inf) [3, 23]: 5.59 µg·h/mL
- AUC(0-t) [3, 21]: 7.43 µg·h/mL
- AUC(0-t) [3, 22]: 8.55 µg·h/mL
- AUC(0-t) [3, 23]: 5.55 µg·h/mL
- Cmax ([3]; human, plasma, po, 200 mg, Cmax, mild hepatic impairment): 1.28 µg/mL
- Cmax ([3]; human, plasma, po, 200 mg, Cmax, moderate hepatic impairment): 1.43 µg/mL
- Cmax ([3]; human, plasma, po, 200 mg, Cmax, normal hepatic function): 1.35 µg/mL
- tmax ([3]; human, plasma, po, 200 mg, tmax, mild hepatic impairment): 2 h
- tmax ([3]; human, plasma, po, 200 mg, tmax, moderate hepatic impairment): 1 h
- tmax ([3]; human, plasma, po, 200 mg, tmax, normal hepatic function): 2 h
- increase in AUCinf [3, 16]: ≈ 33.3%
- effect of hepatic impairment on PK and safety ([3]; mild or moderate hepatic impairment): no clinically relevant effect
- increase in AUCinf [3, 18]: ~54.0%
- absolute oral bioavailability [11]: 60%
- fraction absorbed [11]: 91%
- safety and tolerability of higher doses [12]: safe and well tolerated
- median tmax ([13]; healthy subjects, suspension, doses of 3 to 200 mg): < 1 h
- increases in Cmax and AUCτ with increasing dose ([13]; multiple dose, total daily dose 30 mg up to 400 mg): greater than proportional
- increases in AUCinf, dose proportionality ([13]; single doses 400 and 800 mg): greater than dose proportional
- Cmax dose proportionality ([13]; single-dose range 3 to 800 mg): increased proportionally with dose
- efficacy and tolerability in moderate to severe atopic dermatitis [14]: effective and well tolerated; also recorded: safe and efficacious
- subjects with laboratory abnormality leukocyte esterase (≥1) ([15]; mild hepatic impairment): 4 subjects
- subjects reporting diarrhea ([15]; mild hepatic impairment (25%)): 2 subjects
- subjects reporting headache ([15]; mild hepatic impairment (25%)): 2 subjects
- subjects with treatment-emergent adverse events ([15]; mild hepatic impairment (N = 8)): 3 subjects
- subjects with laboratory abnormality leukocyte esterase (≥1) ([15]; moderate hepatic impairment): 5 subjects
- subjects reporting adverse events ([15]; moderate hepatic impairment (N = 8)): No subjects
- subjects with laboratory abnormality leukocyte esterase (≥1) ([15]; normal hepatic function): 1 subject
- safety and tolerability ([15]; single 200-mg oral dose, all 3 hepatic function groups): generally safe and well tolerated
- share of circulating species [10]: 26%
